# Screening results as filed in PubChem.
# PfG6PD inh – PfG6PD enzyme inhibitors, primary screen, biochemical, fluorescence intensity, uHTS. glucose-6-phosphate dehydrogenase-6-phosphogluconolactonase (Plasmodium falciparum 3D7). PfGluPho enzyme, NADPH resazurin-diaphorase fluorescence. inhibition, % at 20 µM. 350,000 compounds, 0.78% hits. AID 504690, 2011;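 active = inhibition reaching at least a set limit at 20 µM in the primary screen, cut at about 59% in these data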;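 note: 0% = DMSO wells with substrate and 100% = DMSO wells lacking glucose-6-phosphate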
# HKDC1 inh – HKDC1 hexokinase inhibitors, primary screen, biochemical, fluorescence, uHTS; 340,000 compounds, 0.16% hits; AID 493160, 2011; inhibition, % at 20 µM; recombinant HKDC1, G6PDH/diaphorase resazurin coupled fluorescence; Q2TB90;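 active = inhibition above about 35% when tested at 20 µM, limit read from the data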;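 note: plate controls were DMSO wells with enzyme for no effect and DMSO wells lacking enzyme for full effect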
#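 Assay system – recombinant HKDC1 (HK5) hexokinase enzyme, produced in-house · Input – HKDC1 at 5 µg/mL · Reagent – glucose plus 1 mM ATP as hexokinase substrates · Timing – 90 min reaction incubation at room temperature, dark · Measured by – G6PDH/diaphorase-coupled fluorescence, 1 mM NADP, 100 µM resazurin, 525/613 nm · Benchmarks – DMSO-enzyme wells negative, buffer-substituted wells positive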
# ABHD5 PLIN5 PPI – ABHD5-PLIN5 interaction inhibitors, primary screen, cell lysate, split luciferase complementation, luminescence. Perilipin-5 (Homo sapiens) + 1-acylglycerol-3-phosphate O-acyltransferase ABHD5 (Homo …. Split G. princeps luciferase complementation, 4 h. inhibition, % at 4 µM. 360,000 compounds, 0.78% hits. AID 602281, 2012;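 active = inhibition above the mean inhibition across every tested compound plus 3 SD, cut at about 22% in these data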;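 note: 0% = DMSO only wells and the 100% control is not disclosed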
# Target sequence (Q00G26 whole entry, looked up): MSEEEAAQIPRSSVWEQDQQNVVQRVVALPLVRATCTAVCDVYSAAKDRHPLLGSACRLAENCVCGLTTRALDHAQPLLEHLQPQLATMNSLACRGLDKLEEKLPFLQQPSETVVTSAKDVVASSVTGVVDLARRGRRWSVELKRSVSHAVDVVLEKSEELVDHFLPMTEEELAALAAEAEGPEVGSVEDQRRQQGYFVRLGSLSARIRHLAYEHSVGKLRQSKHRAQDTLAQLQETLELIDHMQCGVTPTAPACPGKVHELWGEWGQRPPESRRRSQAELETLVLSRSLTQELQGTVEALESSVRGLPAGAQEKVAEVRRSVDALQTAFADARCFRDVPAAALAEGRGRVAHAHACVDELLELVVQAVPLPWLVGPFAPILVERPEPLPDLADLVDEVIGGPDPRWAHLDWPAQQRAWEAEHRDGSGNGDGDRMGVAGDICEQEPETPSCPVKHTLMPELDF
# Target sequence (Q8WTS1 whole entry, looked up): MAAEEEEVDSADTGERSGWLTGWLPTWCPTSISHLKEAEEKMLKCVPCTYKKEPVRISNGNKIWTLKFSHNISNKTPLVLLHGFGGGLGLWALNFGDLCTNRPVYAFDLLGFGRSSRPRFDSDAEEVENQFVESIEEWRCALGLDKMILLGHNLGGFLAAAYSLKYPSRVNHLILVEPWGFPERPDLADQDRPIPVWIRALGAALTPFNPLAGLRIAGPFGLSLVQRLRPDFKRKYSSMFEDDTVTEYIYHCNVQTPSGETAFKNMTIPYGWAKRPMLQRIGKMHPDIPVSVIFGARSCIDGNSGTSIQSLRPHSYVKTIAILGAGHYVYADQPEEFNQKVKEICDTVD
# Exocytosis inh – LAMP-1 surface exposure blockers, TALL-104 cells – cell-based, flow cytometry, MLPCN library, primary screen; TALL-104 LAMP-1 surface exposure; cells stimulated with thapsigargin and PMA; inhibition, % at 10 µM; 360,000 compounds, 0.66% hits;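 active = inhibition above about 55%, limit read from the data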
# PfG6PD confirm – PfG6PD inhibitors, hit retest, confirmation, biochemical, fluorescence intensity, single concentration. shares compounds with PfG6PD inh. recombinant PfGluPho, NADPH-diaphorase-resazurin fluorescence. inhibition, % at 20 µM. 2,400 compounds, 34% hits. AID 504753, 2011;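 active = inhibition of at least 50% at 20 µM in any single replicate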;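 note: 0% = DMSO with substrate and 100% = DMSO lacking glucose-6-phosphate substrate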
# Diaphorase 10uM – diaphorase inhibitors and chemical oxidizers, confirmation, counter-screen for P. falciparum G6PD inhibitor project, biochemical, fluorescence intensity, 10 µM NADPH. shares compounds with PfG6PD inh. diaphorase-coupled resazurin reduction, NADPH 10 uM. inhibition, % at 20 µM. 820 compounds, 39% hits;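 active = average inhibition reaching 50% or more with the compound at 20 µM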;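 note: resorufin red fluorescence formed as diaphorase reduces resazurin using NADPH; 0% = DMSO with enzyme and 100% = DMSO without enzyme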
# Diaph ctr 30uM – diaphorase inhibitors and chemical oxidizers, confirmation, counter-screen for P. falciparum G6PD inhibitor project, biochemical, fluorescence intensity, 30 µM NADPH; shares compounds with PfG6PD inh; Diaphorase/resazurin coupled assay, resorufin fluorescence; inhibition, % at 20 µM; 820 compounds, 29% hits; AID 504863, 2011;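 active = inhibition averaging 50% or more, tested at 20 µM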;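 note: 0% = DMSO with enzyme and 100% = DMSO wells lacking diaphorase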
# Numbers without * were called inactive; . = not tested or not shown. Most compounds without a hit are left out; they make up all but 2.2% or so of the library.
SMILES,PfG6PD inh,HKDC1 inh,ABHD5 PLIN5 PPI,Exocytosis inh,PfG6PD confirm,others
CCOC(=O)c1c(C)oc2c1c(C=NCc1ccccn1)c(O)c1ccccc12,68*,22,-19,38,40,
O=c1oc2ccccc2c2nccnc12,-5,-3,2,6,.,
Cc1cc(C)c(S(=O)(=O)N2CCCCC2CCNC(=O)C(=O)NC2CC2)c(C)c1 (configuration not stated),14,-5,1,-4,.,
Cc1ccc(/C=C/C(=O)OCC(=O)NCc2cccs2)o1,61*,-4,9,0,6,
O=Cc1cccc(Oc2ncccn2)c1,7,-2,-2,-1,.,
Cc1nn(C(=O)CNS(=O)(=O)c2ccccc2)c(C)c1Sc1ccc(Cl)cc1,80*,4,-3,-10,20,
C#CCOCCOCCOCCNc1nc(N2CCOCC2)nc(N2CCN(C(=O)CCCCCCCCCCNC(=O)Cn3cc(CCCCCN)nn3)CC2)n1,-2,-1,3,-14,.,
COc1cccc(/C=N/NC(=O)c2c(C)nc3ccc(Br)cn23)c1,91*,3,-3,7,54*,Diaphorase 10uM=40;Diaph ctr 30uM=40
COc1cccc(NC(=O)c2ccc(-c3ccc([N+](=O)[O-])cc3)o2)c1,64*,4,-3,4,6,
Cc1ccc(N2C(=O)CC(NNC(=O)Cc3ccc(F)cc3)C2=O)cc1Cl (configuration not stated),-12,-3,3,13,.,
O=c1[nH][nH]c2c1[C@@H](c1ccc(F)cc1)O[C@H](C1CCCCC1)C2,.,.,10,4,.,
CCN(CC)c1ccc(NC(=O)c2cccc(C)c2)cc1S(=O)(=O)Nc1ccccc1OC,73*,-16,-3,8,54*,Diaphorase 10uM=-17;Diaph ctr 30uM=-19
C=CCSc1nnc(NC(=O)c2ccc(Cl)nc2)s1,82*,3,3,1,78*,Diaphorase 10uM=72*;Diaph ctr 30uM=49
COC1=C(N)C(=O)c2nc(C)ccc2C1=O,109*,32,-48,-8,93*,Diaphorase 10uM=49;Diaph ctr 30uM=57*
O=C(CSC1=NS(=O)(=O)c2cc(Cl)ccc2N1)Nc1cccc(F)c1,-10,2,-1,4,.,
CCOC(=O)c1sc(=S)n(-c2ccc(F)c(F)c2)c1N,50,-10,-1,-1,.,
O=C(Nc1cccc(Cl)c1)c1ccc(-n2cncn2)c([N+](=O)[O-])c1,61*,-2,11,-2,32,
COC(=O)c1c(C)nc2ccccc2c1C(=O)O,6,-6,13,-2,.,
Nc1nonc1-n1nnc(C(=O)N/N=C/c2cccc(Cl)c2)c1-c1cccs1,126*,5,-1,18,98*,Diaphorase 10uM=94*;Diaph ctr 30uM=75*
Cc1nc(NS(=O)(=O)c2ccccc2)sc1C(=O)N/N=C/c1ccccc1,74*,-2,1,-4,43,
COc1cccc(S(=O)(=O)Nc2ccc3c(c2)C(=O)N(C)C[C@H](OC)[C@H](C)CN[C@@H](C)CO3)c1,.,.,1,-3,.,
C#CCCc1cscc1/C=[N+](\[O-])c1ccc(C(=O)OCC)cc1,116*,1,-7,2,103*,Diaphorase 10uM=43;Diaph ctr 30uM=15
Oc1ccc(NCc2ccccc2OCc2ccccc2)cc1,73*,15,-9,2,50*,Diaphorase 10uM=-10;Diaph ctr 30uM=-16
COc1ccccc1CC(=O)Nc1ccc2c(c1)C(=O)NC2=O,-8,-3,-2,-3,.,
CC(C)Cc1ccc(-c2cc3nc(NCCc4ccc(S(N)(=O)=O)cc4)ccn3n2)cc1,.,.,5,39,.,
COc1cccc(-c2c(C(=O)N/N=C(\C)c3cccnc3)nnn2-c2nonc2N)c1,32,-1,9,8,.,
O=C(Nc1nnc(S(=O)(=O)N2CCOCC2)s1)c1ccc(F)cc1,86*,-5,10,-1,56*,Diaphorase 10uM=30;Diaph ctr 30uM=45
